Only some compounds are listed: those with a hit (about 3.3% of all), similar ones and a draw of the others.
STAT3 act – increases IL-6 driven STAT3 reporter signal. U3A cells, IL-6 STAT3-luciferase reporter, luminescence; 100% = signal with IL-6 EC80 alone. 190,000 compounds, 0.91% hits. AID 871. activation (% of control), % at 5.6 µM;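 active = activation above the screen-wide mean of compound activation plus 3 SD, cut at about 130% in these data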
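Assay system – human STAT1-deficient U3A cells with stable STAT3-luciferase reporter · Also added – IL-6 (33 ng/mL) · Schedule – compound 1 h, then IL-6 6 h at 37 °C · Technique – reporter luminescence signal · Evaluation – % activation versus median of IL-6-stimulated wells · Benchmarks – IL-6-only wells as 100% reference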
AHR activator – activators of human aryl hydrocarbon receptor | AHR-responsive luciferase reporter cells, luminescence | AID 2796 | 320,000 compounds, 2.5% hits | activation, % at 5 µM | P35869; in the data active = activation above about 47%
GAA850 FXN act – increases GAA850 frataxin promoter reporter activity; HEK293 lucGAA850 FXN promoter luciferase reporter, 24 h; percent of 10 µM SAHA response; activation, % at 6 µM; AID 540364; 360,000 compounds, 0.56% hits;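 active = activation above the average of all compounds screened plus 3 SD, cutoff fixed separately per campaign, cut at about 7.5% in these data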
ABCB6 inh MLPCN – blocks the human ABCB6 transporter | Q9NP58 | K562-ABCB6 porphyrin accumulation, flow cytometry, 1 h; stronger effect = lower value | fluorescence ratio to DMSO, % at 10 µM | 360,000 compounds, 0.19% hits | AID 602162;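 active = fluorescence ratio to DMSO below 75%, the collection mean minus 3 SD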;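 note: signal is porphyrin accumulated inside mitochondria; lower ratio means ABCB6 inhibition with less porphyrin fluorescence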
Target sequence (Q9NP58 whole entry, looked up): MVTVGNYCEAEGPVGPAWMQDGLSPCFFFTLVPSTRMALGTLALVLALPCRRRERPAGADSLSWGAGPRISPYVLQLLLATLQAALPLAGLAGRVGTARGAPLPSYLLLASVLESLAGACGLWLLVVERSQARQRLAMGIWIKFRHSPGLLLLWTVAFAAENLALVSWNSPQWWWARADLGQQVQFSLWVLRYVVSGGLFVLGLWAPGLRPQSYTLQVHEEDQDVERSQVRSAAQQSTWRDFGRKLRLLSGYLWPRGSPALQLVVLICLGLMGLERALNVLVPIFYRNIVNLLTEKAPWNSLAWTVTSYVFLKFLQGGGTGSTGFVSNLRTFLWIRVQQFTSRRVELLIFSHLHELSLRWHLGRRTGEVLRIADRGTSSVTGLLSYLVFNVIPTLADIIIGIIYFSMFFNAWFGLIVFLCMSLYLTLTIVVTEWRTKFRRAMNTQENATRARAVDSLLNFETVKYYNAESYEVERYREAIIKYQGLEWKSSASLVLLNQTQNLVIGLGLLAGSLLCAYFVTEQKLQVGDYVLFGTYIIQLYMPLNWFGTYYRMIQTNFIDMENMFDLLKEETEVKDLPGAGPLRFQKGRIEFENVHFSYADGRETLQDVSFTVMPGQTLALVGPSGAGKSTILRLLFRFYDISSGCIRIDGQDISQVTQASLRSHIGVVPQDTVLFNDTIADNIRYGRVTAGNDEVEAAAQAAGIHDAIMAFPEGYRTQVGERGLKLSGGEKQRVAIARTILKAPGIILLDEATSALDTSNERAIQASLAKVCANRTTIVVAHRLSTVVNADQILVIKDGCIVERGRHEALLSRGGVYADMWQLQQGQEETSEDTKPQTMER
GAA30 counter – GAA30 FXN promoter activation counter-screen; HEK293 lucGAA30 FXN promoter luciferase, 24 h; DMSO = 0%, 5 µM ipriflavone = 100%; activation, % at 6 µM; shares compounds with GAA850 FXN act; 1,900 compounds, 66% hits;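 active = mean activation above the mean of solvent-only control wells plus 3 SD, cut at about 22% in these data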;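 note: counterscreen of GAA850 promoter hits where activity marks nonselective or luminescence artifacts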
FXN GAA850 conf – confirmation of GAA850 frataxin (FXN) promoter activators | shares compounds with GAA850 FXN act | HEK293 lucGAA850 FXN promoter luciferase reporter, 24 h; 100% = activation by SAHA | activation, % at 6 µM | 1,900 compounds, 86% hits | AID 588351;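 active = mean activation above a set limit taken from the primary screen, cut at about 8% in these data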
A number is an active result; i = inactive; nt = no result given.

SMILES	STAT3 act	AHR activator	GAA850 FXN act	ABCB6 inh MLPCN	GAA30 counter	FXN GAA850 conf
CC(C)C(=O)Nc1ccc(C(=O)Nc2nnc(C(C)C)s2)cc1	i	i	i	i	nt	nt
CC(C)(C)NC(=O)C[C@H]1C[C@H](C(=O)N2CCOCC2)[C@@]2(C)c3[nH]c4ccc(Cl)cc4c3CCN2C1=O	nt	nt	i	i	nt	nt
COc1ccc(C(=O)Nc2ccccc2C(=O)N/N=C/c2ccccn2)cc1OC	nt	i	10.4	i	i	i
COc1ccc(C(=O)NC(=S)NCc2ccc(-c3nc4ccccc4o3)cc2)cc1OC	i	i	i	i	nt	nt
CCn1c(SCC(=O)Nc2ccc3c(c2)c2ccccc2n3CC)nnc1-c1ccco1	i	i	i	i	nt	nt
COc1ccc(CN2CCCCCC2)cc1Br	nt	i	i	i	nt	nt
Cc1nc2nc(-c3ccccc3)nn2c(C)c1C	nt	i	7.6	i	115	41
CNC(=O)CN(c1ccc(C23CC4CC(CC(C4)C2)C3)cc1)S(C)(=O)=O	i	i	7.6	i	26	15
CCCn1nc(NC(=O)c2ccco2)c2cc3ccccc3nc21	i	i	i	i	nt	nt
CC(Oc1ccc(C(C)(C)C)cc1)C(=O)NCC(c1ccco1)N1CCCC1 (stereo not drawn)	nt	i	8.4	i	i	9.6
CCc1ccc(NC(=S)N2CCC(NC(=O)c3ccccc3OC)CC2)cc1	nt	i	i	i	nt	nt
CC1CCN(c2ccc(NC(=S)NC(=O)c3ccco3)cc2)CC1	i	i	7.9	i	68.7	31.9
CCc1ccc(N(C(=O)c2csnn2)C(C(=O)NC(C)(C)CC)c2ccccn2)cc1 (stereo not drawn)	i	i	i	i	nt	nt
CCN1C(=O)[C@H]2[C@@H](c3ccc(C)cc3)N3C(=O)N(c4ccc(OC)cc4)C(=O)[C@@]3(CC)[C@H]2C1=O	nt	i	i	i	nt	nt
COc1ccc(O)c(/C=N/n2c(-c3ccco3)csc2=Nc2cccnc2)c1	i	i	i	i	nt	nt
CCCCc1c(O)nc(SCC(=O)N2CCOCC2)n(-c2ccccc2OC)c1=O	nt	i	i	i	nt	nt
CN(/N=C/c1cccnc1)c1cnc2ccccc2n1	152	i	9.3	i	132	34
c1ccc2c(c1)ncn2-c1ccc(-c2ccnc3ncnn23)cc1	i	i	i	i	nt	nt
COc1cc2c(cc1OC)-c1cc(OCc3cccnc3)nc(=O)n1CC2	i	nt	8.8	i	i	13
CC(Nc1nc2ncn(Cc3ccccc3)c2c(=O)[nH]1)C(=O)O (stereo not drawn)	i	i	i	nt	nt	nt
COCCCN(Cc1cccs1)S(=O)(=O)c1csc(C(N)=O)c1	nt	i	i	i	nt	nt
COc1ccc(NS(=O)(=O)c2nnc(NC(=O)c3ccccc3F)s2)cc1	nt	i	i	i	nt	nt
CN(c1ccccc1)c1ccc(/C=N/N2CCOCC2)cc1	i	i	7.9	i	114	36
O=C(Nc1nc(-c2cc(F)ccc2F)cs1)c1cccc(N2C(=O)CCC2=O)c1	nt	i	i	i	nt	nt
CCc1nn(C(CC)C(=O)NCCc2ccc(OC)cc2OC)c(=O)c2cc3occc3n12 (stereo not drawn)	nt	i	10	i	i	9.5
SMILES	STAT3 act	AHR activator	GAA850 FXN act	ABCB6 inh MLPCN	GAA30 counter	FXN GAA850 conf
CC(=O)Nc1nc(C)nc(-c2ccccc2OC(C)=O)n1	i	i	i	i	nt	nt
CC(C)(C)c1ccc2c(c1)C(=O)c1ccccc1C2=O	i	i	7.9	i	111.3	38.3
CN(C)c1ccc(O)c2c1CC1CC3C(N(C)C)C(=O)C(C(N)=O)=C(O)[C@@]3(O)C(=O)C1=C2O (stereo partly drawn)	nt	i	25	i	24	i
O=C(CSC(=S)N1CCSCC1)c1ccccc1	i	nt	i	i	nt	nt
CC(=O)C[C@H]1c2cc(F)ccc2S(=O)(=O)N1c1ccc(N(C)C)cc1	nt	i	i	i	nt	nt
Oc1ccc(-c2csc(-c3c[nH]c4ccccc34)n2)c(O)c1	158	61	8.1	i	88	41
Cc1cc2cc(C)c(NCCNC(=O)c3ccccc3F)nc2cc1C	i	i	i	i	nt	nt
O=C(CC1NC(=O)NC1=O)Nc1ccc(Cl)cc1 (stereo not drawn)	i	i	i	i	nt	nt
Oc1cccc(/C=N/Nc2cccc3cccnc23)c1	i	nt	i	i	nt	nt
CCC(=O)N1CCN(c2ccc(NC(=O)c3ccc([N+](=O)[O-])o3)cc2Cl)CC1	i	nt	9.3	i	42	26
N#Cc1c(-c2ccccc2)c(-c2ccccc2)n(Cc2ccco2)c1NC(=O)c1cccs1	i	i	i	i	nt	nt
COc1ccnc(NCc2ccc(Cl)cc2)c1C#N	i	i	10.4	i	54.7	20.1
COC(=O)c1c(C)[nH]c(C(=O)CSc2ccc(Cl)cc2)c1C	i	i	8.3	i	114	35
O=C(NCc1ccco1)c1ccc(Cn2c(=O)c3sccc3n(Cc3cccc(F)c3)c2=O)cc1	i	i	17.7	i	25.0	12.6
COc1cc(OC)c(-c2nn3c(C4CCCCC4)nnc3s2)cc1OC	i	i	13	i	i	12
COc1cnn(-c2ccc(C)cc2)c(=O)c1SCc1ccccc1	i	i	7.9	i	66	25
CCOc1ccc(/C=N/NC(=O)c2ccc(F)cc2)cc1CN1CC2CC(C1)c1cccc(=O)n1C2 (stereo not drawn)	nt	i	i	i	nt	nt
O=C(CONS(=O)(=O)c1ccc(Cl)cc1)NCCNc1ncc(C(F)(F)F)cc1Cl	i	i	i	i	nt	nt
COc1ccc(-c2csc(-c3cccnc3)n2)cc1C	i	i	9.5	i	88.2	32.4
Cc1ccc(NC(=S)N/N=C/c2c(C)[nH]c3ccccc23)cc1	i	75	7.9	i	31	21
O=C(Nc1nnc(C2CCCCC2)s1)c1cccs1	i	77	7.8	i	95	27
CCCN1CCN(CCCNC(=O)CCCn2nc(C)c3sc4ccccc4c3c2=O)CC1	nt	i	i	i	nt	nt
Cc1ccc(NC(=O)c2oc3ccccc3c2NC(=O)C2CCCO2)cc1C (stereo not drawn)	i	74	8.0	i	106	38
CSc1cc(-c2ccc(Cl)cc2)c(C(=O)NC(C)C)s1	i	i	i	i	nt	nt
COc1ccc(-c2c(C)n([O-])c3c([n+]2=O)CCCC3)cc1OC	i	i	nt	nt	nt	nt
SMILES	STAT3 act	AHR activator	GAA850 FXN act	ABCB6 inh MLPCN	GAA30 counter	FXN GAA850 conf
Cc1cc(C)cc(OCC(=O)OCC(=O)Nc2c(C)n(C)n(-c3ccccc3)c2=O)c1	i	i	i	i	nt	nt
Cc1ccccc1-n1nnnc1Sc1nnnn1-c1ccccc1	i	i	i	i	nt	nt
Oc1ccc(/C=N/N2CCCCC2)cc1O	nt	i	12.3	i	54.9	28.4
COc1cc(C(=O)NCCC(=O)NC2CCCCCCC2)cc(OC)c1OC	i	i	i	i	nt	nt
CNC(=S)Nc1ccc(-c2nc3ccc(C)cc3s2)cc1	i	i	8.4	i	114	39
O=C(Nc1cccnc1)C1(c2ccc(Cl)cc2)CCCC1	i	i	i	i	nt	nt
CC[C@@]12C(=O)N(c3cccc(F)c3)C(=O)N1[C@H](c1ccc(OC)cc1)[C@@H]1C(=O)N(C(C)(C)C)C(=O)[C@@H]12	nt	i	11	i	43	18

Compound activity deposited in PubChem by several laboratories.
